The source of these data is ChEMBL document CHEMBL1143284, “Synthesis of riccardin C and its seven analogues. Part 1: The role of their phenolic hydroxy groups as LXRalpha agonists” (Bioorg Med Chem Lett, 2009).

Calls of active or inactive are those of the source. The calls are words filed in the database; no cut-off is given here.

Experiment [1] concerns the target T1, Oxysterols receptor LXR-beta (Homo sapiens) (UniProt P55055).
T1 sequence (whole entry): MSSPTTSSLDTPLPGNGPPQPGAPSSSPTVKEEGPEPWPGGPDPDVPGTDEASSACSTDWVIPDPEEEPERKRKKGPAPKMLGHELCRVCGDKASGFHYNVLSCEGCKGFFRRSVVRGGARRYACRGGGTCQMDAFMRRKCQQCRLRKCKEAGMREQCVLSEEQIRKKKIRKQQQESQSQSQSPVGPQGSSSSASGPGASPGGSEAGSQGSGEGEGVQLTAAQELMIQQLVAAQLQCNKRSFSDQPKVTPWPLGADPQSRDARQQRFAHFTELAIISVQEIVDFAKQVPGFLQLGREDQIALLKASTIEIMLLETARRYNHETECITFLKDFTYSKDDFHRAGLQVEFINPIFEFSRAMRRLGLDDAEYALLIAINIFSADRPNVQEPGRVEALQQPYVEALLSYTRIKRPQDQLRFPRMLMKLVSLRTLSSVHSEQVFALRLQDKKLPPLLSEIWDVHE
As to the kind of experiment: Agonist activity at full length LXRbeta expressed in african green monkey COS1 cells co-transfected with RXRalpha assessed as increase in LXR-response element driven luciferase reporter gene transactivation at 10 to 30 uM after 24 hrs. The conditions noted are these: COS-1. A general note: Reporter assays use an easily measured gene product as a stand-in for the process of interest.

Experiment [2] concerns the target T2, Oxysterols receptor LXR-alpha (Homo sapiens) (UniProt Q13133).
T2 sequence (whole entry): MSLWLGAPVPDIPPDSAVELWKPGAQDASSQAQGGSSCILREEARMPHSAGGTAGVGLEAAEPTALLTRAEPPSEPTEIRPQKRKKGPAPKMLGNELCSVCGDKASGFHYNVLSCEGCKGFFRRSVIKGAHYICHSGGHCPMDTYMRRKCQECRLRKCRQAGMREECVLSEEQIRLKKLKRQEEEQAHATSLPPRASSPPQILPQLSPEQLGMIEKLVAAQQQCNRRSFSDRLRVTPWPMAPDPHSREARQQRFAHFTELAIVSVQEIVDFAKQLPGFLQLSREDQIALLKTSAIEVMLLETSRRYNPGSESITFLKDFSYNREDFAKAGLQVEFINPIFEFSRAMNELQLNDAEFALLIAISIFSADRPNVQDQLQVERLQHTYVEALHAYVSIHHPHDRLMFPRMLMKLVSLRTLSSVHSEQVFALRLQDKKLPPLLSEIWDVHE
As to the kind of experiment: Agonist activity at full length LXRalpha expressed in african green monkey COS1 cells co-transfected with RXRalpha assessed as increase in LXR-response element driven luciferase reporter gene transactivation at 10 to 30 uM after 24 hrs. The conditions noted are these: COS-1.

In experiment [3] the target is T1, Oxysterols receptor LXR-beta (Homo sapiens). In words: Activation of full length LXRbeta expressed in african green monkey COS7 cells co-transfected with RXRalpha assessed as increase in LXR-response element driven luciferase reporter gene transactivation after 24 hrs. Format: cell-based. The conditions noted are these: COS-7. A digest of the protocol:
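Transient LXR/RXRα luciferase reporter assay in COS cells with β-galactosidase as internal control. Cells treated 24 h with test compounds at 10 or 30 μM, or TO901317 at 100 nM, in the presence of compactin to deplete endogenous LXR ligands. Luciferase activity in cell extracts normalized to β-galactosidase and expressed as fold induction over vehicle-treated cells.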

`COc1ccc2c(c1)CCc1ccc(cc1)Oc1cc(ccc1O)CCc1ccc-2c(O)c1`: the outcome in experiment [1] and in experiment [2] was inactive.

Turning to `Oc1ccc2c(c1)CCc1ccc(cc1)Oc1cc(ccc1O)CCc1ccc-2c(O)c1`, the outcome in experiment [3] was inactive.

Consider `COc1ccc2c(c1)CCc1ccc(cc1)Oc1cc(ccc1OC)CCc1ccc-2c(OC)c1`, for which the outcome in experiment [1] and in experiment [2] was inactive.

Regarding `COc1ccc2cc1Oc1ccc(cc1)CCc1cc(O)ccc1-c1ccc(cc1OC)CC2`, the outcome in experiment [1] and in experiment [2] was inactive.

Turning to `COc1ccc2c(c1)CCc1ccc(cc1)Oc1cc(ccc1OC)CCc1ccc-2c(O)c1`, the result in experiment [1] and in experiment [2] was inactive.

As for `COc1ccc2c(c1)CCc1ccc(cc1)Oc1cc(ccc1O)CCc1ccc-2c(OC)c1`, the result in experiment [1] and in experiment [2] was inactive.

For `COc1cc2ccc1-c1ccc(O)cc1CCc1ccc(cc1)Oc1cc(ccc1O)CC2`, the outcome in experiment [1] and in experiment [2] was inactive.

Take `COc1ccc2cc1Oc1ccc(cc1)CCc1cc(O)ccc1-c1ccc(cc1O)CC2`: the outcome in experiment [1] and in experiment [2] was inactive.
